The values below come from BindingDB's records for doi:10.1021/ml5002486 (National Institute of Diabetes and Digestive and Kidney …, 2014).

As a reminder, the Kd is a measure of binding affinity in units of concentration.

In assay [1] the target is T1, Adenosine receptor A2a (Homo sapiens, UniProt P29274). Briefly: Displacement of [3H]4-[2-[7-amino-2-(2-furyl)-1,2,4-triazolo[1,5-a][1,3,5]triazin-5-yl-amino]ethylphenol from wild type human adenosine A2a receptor expressed in HEK293 cells assessed as radioligand Kd compound preincubated for 30 mins.
Target sequence in this assay (P29274 whole entry): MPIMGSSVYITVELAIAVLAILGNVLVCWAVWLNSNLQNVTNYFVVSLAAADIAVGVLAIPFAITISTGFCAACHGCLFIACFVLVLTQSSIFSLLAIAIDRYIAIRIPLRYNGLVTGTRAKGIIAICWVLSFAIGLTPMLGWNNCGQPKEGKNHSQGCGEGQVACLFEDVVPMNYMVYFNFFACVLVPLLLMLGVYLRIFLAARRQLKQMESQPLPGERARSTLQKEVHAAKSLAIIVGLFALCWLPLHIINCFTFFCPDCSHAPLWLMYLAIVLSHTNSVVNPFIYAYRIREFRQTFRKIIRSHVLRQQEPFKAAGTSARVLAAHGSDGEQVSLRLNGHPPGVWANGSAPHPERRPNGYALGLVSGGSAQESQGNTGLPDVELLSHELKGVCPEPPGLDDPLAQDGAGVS
In assay [2] the target is T1, Adenosine receptor A2a. Briefly: Displacement of [3H]4-[2-[7-amino-2-(2-furyl)-1,2,4-triazolo[1,5-a][1,3,5]triazin-5-yl-amino]ethylphenol from wild type human adenosine A2a receptor expressed in COS-7 cells assessed as radioligand Kd compound preincubated for 30 mins. In outline: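 WT, K150A or K153A human A2A receptor was transiently transfected into COS-7 cells. Membranes were preincubated with or without compound, then washed. Saturation binding used antagonist radioligand [3H]7, with nonspecific binding defined by 10 μM NECA. Kd (nM) and Bmax (pmol/mg protein) were derived from the saturation curves.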
(In general: Loss of bound radioactivity is the signal in a displacement assay; it reports binding, not function.)
Target sequence in this assay (P29274 whole entry): as above

For assay [3], the target named is T1, Adenosine receptor A2a. Nature of the assay: Displacement of [3H]4-[2-[7-amino-2-(2-furyl)-1,2,4-triazolo[1,5-a][1,3,5]triazin-5-yl-amino]ethylphenol from human adenosine A2a receptor K150A mutant expressed in COS-7 cells assessed as radioligand Kd compound preincubated for 30 mins.
Target sequence in this assay (P29274 whole entry, looked up): as the sequence (P29274 whole entry) above

Turning to `CCNC(=O)[C@H]1O[C@@H](n2cnc3c(N)nc(NCCc4ccc(CCC(=O)Nc5ccc(OC(C)=O)c([N+](=O)[O-])c5)cc4)nc32)[C@H](O)[C@@H]1O`, the Kd in assay [1] was 5 nM; in assay [2] it was 2.2 nM; in assay [3] it was 3.17 nM.

`CCNC(=O)[C@H]1O[C@@H](n2cnc3c(N)nc(NCCc4ccc(CCC(=O)Nc5ccc(OC(=O)CCCCN=[N+]=[N-])c([N+](=O)[O-])c5)cc4)nc32)[C@H](O)[C@@H]1O`: the Kd in assay [1] came out at 3.2 nM.
